Assay [1] deals with Vero. Kind of assay: Compound was tested for antiviral activity against Herpes Simplex Virus-2(MS strain) in vero cells (african green monkey kidney cells). It counts as functional, Chlorocebus sabaeus.
The subject of assay [2] is Vero. The assay is described as follows: Compound was tested for its potency against Herpes Simplex Virus-2 (MS strain) in vero cells (african green monkey kidney cells). It counts as functional. The note with it: Chlorocebus sabaeus.
In assay [3] the test system is Epidermoid carcinoma cell line. Kind of assay: Compound was tested for its potency against Herpes Simplex Virus-1(HF strain) in human epidermoid carcinoma cells. It counts as functional. An outline of the steps:
(§1)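 […] HSV-1 strain HF in human H.Ep.-2 monolayers (MEM, 5% calf serum growth, 2% FBS maintenance), 32 CCID50/well, in triplicate wells. Seven compound concentrations in half-log10 steps were used, cytotoxic to noncytotoxic. Plates were kept at 37 °C for 4 or 5 days; microscopic CPE was scored 0 (none) to 4 (100%) and a virus rating was calculated from the scores, with ara-A as positive control.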

Assay [4] deals with Epidermoid carcinoma cell line. Kind of assay: Compound was tested for its antiviral activity against Herpes Simplex Virus-1(HF strain) in human epidermoid carcinoma cells (H.Ep.-2) measured as virus rating (VR). It counts as functional. An outline of the steps:
as §1

For assay [5], the system named is MDCK. The assay is described as follows: (§2) Compound was tested for its potency against influenza virus (Ao) in MDCK cells. The assay is classed as functional. The note with it: Canis lupus familiaris. An outline of the steps: (§3)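 MDCK monolayers were infected at 32 CCID50 per well, in triplicate, with seven serial half-log10 compound dilutions spanning cytotoxic to noncytotoxic levels. Media were reinforced BME or MEM with 2% FBS, or MEM with trypsin (15 or 10 μg/mL). Plates were held 4–5 days at 37 °C, CPE was scored 0–4, and VR, ratio to ribavirin VR, and MIC50 were derived.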

Assay [6] concerns MDCK. Kind of assay: Compound was tested for antiviral activity against influenza virus (Ao) in MDCK cells. It counts as functional, Canis lupus familiaris. The method, boiled down:
as §3

A short description of assay [7]: Ratio of the VR of the C-cytosine nucleoside to the VR of ribavirin. The assay is classed as functional. An outline of the steps:
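Influenza A (A0/PR/8/34 in MDCK; A2/Aichi/2/68 in primary rhesus monkey kidney) CPE-inhibition in monolayers with various media (reinforced BME or MEM plus serum, or trypsin-containing MEM). Triplicate wells at 32 CCID50/well, seven serial half-log10 concentrations spanning cytotoxic to noncytotoxic, 37 °C 4 or 5 days. CPE scored 0–4 microscopically; VR by modified Ehrlich method, divided by concurrent ribavirin VR.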

The next assay is filed under the species Oryctolagus cuniculus. Kind of assay: Compound was tested for antiviral activity against Herpes Simplex Virus-1 (377 strain) in primary rabbit kidney cells. It counts as functional. The method, boiled down: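 Primary rabbit kidney monolayers (MEM; 5% calf serum growth, 2% FBS maintenance) were challenged with HSV-1 E-377 (TK+), 32 CCID50/well, in triplicate. Seven half-log10 dilutions ranged from cytotoxic to noncytotoxic, with cytotoxicity and uninfected controls. After 4–5 days at 37 °C, CPE was scored 0–4 and converted to VR; ara-A ratio and 50% CPE-inhibitory concentration (MIC50) were also determined.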

For assay [8], the system named is Vero. The assay is described as follows: C(compound) was tested for antiviral activity against Herpes Simplex Virus-2(MS strain) in vero cells (african green monkey kidney cells). The assay is classed as functional, Chlorocebus sabaeus.
Assay [9] relates to MDCK. Described as §2. It counts as functional, Canis lupus familiaris. The method, boiled down:
as §3

Values after ≈ are worked out from the molar mass of the structure shown.

In the assay on Vero [1], `Nc1nc(=O)n(C2CC(O)C(CO)C2)cc1Cl` (centres undefined) returned a VR of 0.7. In addition, the MIC50 in the assay with Vero [2] was determined as 270 µg/mL (≈ 1040 µM).

As to `Nc1ccn([C@@H]2C[C@H](CO)[C@@H](O)[C@H]2O)c(=O)n1`, the MIC50 worked out at 71 µg/mL (≈ 294 µM) in assay [3], 2.6 µg/mL (≈ 10.8 µM) against MDCK [5] and 2.4 µg/mL (≈ 9.95 µM) in the assay with Vero [2]. Further, the results for the VR (in assay [4]; in the assay with MDCK [6]; in the assay with Vero [1]) were 0.8, 3.5 and 3.2, respectively. Besides, the Ratio in [7] amounted to 0.73.

Take `Nc1ccn(C2CC(O)C(CO)C2)c(=O)n1` (centres undefined): the VR came to 0 in assay [4], 0 in the assay on MDCK [6], 2.6 in the assay filed under Oryctolagus cuniculus and 1.9 in the assay with Vero [8]. Also, the MIC50 is < 26 µg/mL in the assay listed under Oryctolagus cuniculus and 44 µg/mL (≈ 195 µM) against Vero [2].

`Nc1ccn([C@@H]2C[C@H](CO)[C@@H](O)[C@@H]2O)c(=O)n1`: the MIC50 in assay [3] came to 95 µg/mL (≈ 394 µM); against MDCK [5], 312 µg/mL (≈ 1290 µM); in the assay listed under Oryctolagus cuniculus, 30 µg/mL (≈ 124 µM); in the assay with Vero [2], 13 µg/mL (≈ 53.9 µM). For the same compound, the VR was found to be 0.6 in assay [4], 0.8 in the assay on MDCK [6], 1.8 in the assay filed under Oryctolagus cuniculus and 2.4 in the assay on Vero [1]. Further, the Ratio in assay [7] worked out at 0.2.

As for `Nc1ccn(C2CC(CO)CC2O)c(=O)n1` (centres undefined), the VR in [4] is reported as 0; in the assay with MDCK [6], 0.1.

As for `Nc1nc(=O)n([C@@H]2C[C@H](CO)[C@@H](O)[C@H]2O)cc1I`, the VR amounted to 0.2 with MDCK [6] and 0 in the assay with Vero [1].

`Nc1nc(=O)n(C2CC(CO)C(O)C2O)cc1Br` (centres undefined) returned an MIC50 with MDCK [5] of 150 µg/mL (≈ 469 µM). In the assay with MDCK [6], this compound came in with a VR of 1.5. The Ratio in assay [7] turned out to be 0.36.

Turning to `Nc1nc(=O)n([C@@H]2C[C@H](CO)[C@@H](O)[C@@H]2O)cc1I`, the VR in assay [4] stood at 0; in the assay with Vero [1], 2.2. The MIC50 in the assay on Vero [2] worked out at 197 µg/mL (≈ 537 µM).

For `Nc1nc(=O)n(C2CC(CO)CC2O)cc1I` (centres undefined), the VR was 0 with MDCK [6] and 0.5 in the assay with MDCK [9].

As to `Nc1nc(=O)n(C2CC(O)C(CO)C2)cc1I` (centres undefined), the results for the VR (in [4]; in the assay with Vero [1]) were 0 and 1, respectively. The compound further displayed an MIC50 in the assay on Vero [2] of 340 µg/mL (≈ 968 µM).

For `Nc1nc(=O)n(C2CC(CO)C(O)C2O)cc1Cl` (centres undefined), the VR in the assay on MDCK [6] came out at 0.4. The Ratio in assay [7] turned out to be 0.1.

On to `Nc1nc(=O)n(C2CC(O)C(CO)C2)cc1Br` (centres undefined), for which the VR in [4] is on record as 0; with Vero [1] it was 2.6. This compound also displayed an MIC50 against Vero [2] of 62 µg/mL (≈ 204 µM).

Source of the values: ChEMBL document CHEMBL1123537, “Carbocyclic analogues of 5-halocytosine nucleosides” (1986).
